A selection: hits, their analogues and other compounds. The true share with any hit is near 2.9%.
OX1R antag-1 = human HCRTR1 antagonism; actives 0.43% (n = 330,000); CHO/OX1R cells, Fluo-8 calcium fluorescence, orexin A; inhibition, % at 5 µM; O43613;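 active means inhibition above its plate's threshold, mean inhibition of all tested compounds on the plate plus 3 SD, cut at about 37% in these data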
Target sequence (O43613 whole entry, looked up): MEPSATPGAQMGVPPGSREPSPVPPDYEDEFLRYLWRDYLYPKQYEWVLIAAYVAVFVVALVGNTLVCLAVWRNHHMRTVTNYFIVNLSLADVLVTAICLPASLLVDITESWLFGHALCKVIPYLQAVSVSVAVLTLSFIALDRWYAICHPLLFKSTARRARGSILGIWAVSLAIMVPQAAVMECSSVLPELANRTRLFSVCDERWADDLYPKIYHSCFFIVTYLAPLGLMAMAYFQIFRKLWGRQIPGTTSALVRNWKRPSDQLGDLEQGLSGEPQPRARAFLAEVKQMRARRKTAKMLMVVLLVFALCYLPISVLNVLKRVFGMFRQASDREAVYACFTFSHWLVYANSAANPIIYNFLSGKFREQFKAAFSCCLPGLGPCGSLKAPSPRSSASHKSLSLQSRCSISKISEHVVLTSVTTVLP
CHO-K1 Ca antag = counter-screen for M1 antagonists: effect in parental CHO-K1 cells; ATP-induced calcium, Fluo-8 fluorescence; inhibition, % at 3 µM; actives 0.6% (n = 360,000); AID 602250;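 active means inhibition above a per-plate cutoff, the plate's mean sample inhibition plus 3 SD, cut at about 24% in these data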
OX1R antag-2 = antagonists of human orexin 1 receptor (OX1R) | OX1R-expressing cells, FRET antagonist read-out | AID 485270 | actives 1.8% (n = 330,000) | inhibition, % at 6.6 µM | O43613; in the data active means inhibition mostly above about 38%, no sharp cut-off; inactive means mostly below about 40%
CHO-K1 Ca PAM = nonselective activator or artifact in parental CHO-K1 calcium assay; ATP EC20, Fluo-8 calcium fluorescence; 0% at ATP EC20, 100% at ATP max; activation, % at 3 µM; actives 0.02% (n = 360,000); AID 602247;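 active means activation above the run cutoff, the mean activation of all test compounds plus 3 SD, cut at about 40% in these data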;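 further: peak over basal fluorescence ratio in a 140 s read after ATP addition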
M1 ag parental = nonselective activator or artifact in parental CHO-K1 cells; AID 602248; activation, % at 3 µM; actives 0.48% (n = 360,000); Fluo-8 calcium fluorescence; scaled to maximal ATP response, vehicle zero; in the data active means activation above about 15%;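 further: untransfected CHO-K1 host cells lacking M1 receptor as counterscreen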
CHO parental Ca = counter-screen for OX1R antagonists: effect in parental CHO cells; actives 0.63% (n = 330,000); parental CHO-K1, ATP-induced calcium, Fluo-8 fluorescence; inhibition, % at 5.6 µM;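 active means inhibition above that plate's mean sample inhibition plus 3 SD, cut at about 26% in these data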
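Material: Parental CHO cells | Reagent: ATP | Compound dosing: Single nominal dose of 5.6 µM per compound | Detection: Intracellular calcium via Fluo-8 no-wash fluorescent dye | Read-out: % inhibition of ATP-induced calcium mobilization | Benchmarks: Low control ATP plus DMSO, high control DMSO only | Replicates: Singlicate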
OX1R Ca confirm = confirmation of human orexin 1 receptor antagonists; shares compounds with OX1R antag-1; CHO/OX1R cells, orexin A calcium Fluo-8 fluorescence; inhibition, % at 5 µM; actives 38% (n = 1,100); in the data active means inhibition above about 29%
CHO Ca triplic = signal in parental CHO cells, OX1R antagonist counter-screen. shares compounds with OX1R antag-1. actives 9.3% (n = 1,100). AID 492965. parental CHO-K1, ATP-induced calcium, Fluo-8 fluorescence. inhibition, % at 5.6 µM;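 active means inhibition above a per-plate limit, the mean inhibition of that plate's test compounds plus 3 SD, cut at about 25% in these data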
Hits are given with their value; – = inactive; · = no result shown.

SMILES | OX1R antag-1 | CHO-K1 Ca antag | OX1R antag-2 | CHO-K1 Ca PAM | M1 ag parental | CHO parental Ca | OX1R Ca confirm | CHO Ca triplic
COc1ccc(NC(=O)CCNS(=O)(=O)c2ccccc2F)cc1S(N)(=O)=O | – | – | – | – | – | – | · | ·
COc1cc(NC(=O)[C@@H]2CCCN2S(=O)(=O)c2cccc3cccnc23)cc(OC)c1OC | – | – | – | – | – | – | · | ·
O=C(CSc1nc2ccccc2[nH]1)Nc1ccccc1N1CCOCC1 | – | – | – | – | – | – | 35 | –
COc1ccc(C(=O)NNC(=O)C(=O)Nc2cccc3ccccc23)cc1 | – | – | – | – | – | – | – | –
CC1=Nc2ccccc2/C1=C\c1nc(-c2ccc(C(F)(F)F)cc2)oc1O | 40 | – | – | – | – | – | 51 | 54
O=C(COc1ccc(Cl)cc1)Nc1cccc(S(=O)(=O)NCc2ccco2)c1 | – | – | – | – | – | – | – | –
CCOc1ccccc1NC(=O)C1CCN(c2ccc(S(=O)(=O)N3CCCC3)cc2)CC1 | – | – | – | – | – | – | · | ·
CCC(=O)N1CCN(c2ccc(NC(=O)c3ccc([N+](=O)[O-])o3)cc2)CC1 | · | – | · | – | – | · | · | ·
Cc1cc(-c2nnc3n2N=C(c2ccc(-c4ccccc4)cc2)CS3)n[nH]1 | 57 | – | – | – | – | – | – | –
O=C(O)C(CO)(c1ccccc1)c1ccccc1 | – | – | – | – | – | – | · | ·
CCCCOc1ccc(S(=O)(=O)N2CCCCCC2)cc1 | – | – | – | – | – | – | – | –
FC(F)Sc1ccc(NC(=S)NCc2ccccc2)cc1 | – | – | – | – | – | – | · | ·
O=C(Nc1nc2c(F)cc(F)cc2s1)c1ccccn1 | – | – | – | – | – | – | · | ·
CCOC(=O)C1=C(COC(=O)/C=C/c2cc(OC)c(OC)c(OC)c2)NC(=O)NC1C (stereo not drawn) | – | – | – | – | – | – | · | ·
Cc1noc(/C=C/c2ccc(-c3ccccc3Cl)o2)c1[N+](=O)[O-] | – | – | – | – | – | – | 74 | 43
Cc1cc(=O)oc2cc(OCC(=O)Nc3c(C)n(C)n(-c4ccccc4)c3=O)c(Cl)cc12 | · | – | · | – | – | · | · | ·
Cc1ccc(S(=O)(=O)N2CCC(C(=O)OC(C)C(=O)NCc3ccccc3)CC2)cc1C (stereo not drawn) | – | – | – | – | – | – | · | ·
Cc1cccc(NC(=O)c2ccc(C(=O)c3ccccc3)o2)c1 | – | – | – | – | – | – | · | ·
Cn1ccc(C(=O)Nc2sc3c(c2C(N)=O)CCCCC3)n1 | – | – | – | – | – | – | · | ·
CCc1c(C)sc(NC(=S)Nc2nc(C)cc(C)n2)c1C(=O)OC | – | – | – | – | – | – | 45 | –
CN(c1ccc(OCC(=O)NCCc2ccccc2)cc1)S(=O)(=O)c1ccc(Cl)cc1 | – | – | – | – | – | – | – | –
CC(C)OC(=O)NCCOC(=O)Nc1ccc(Cl)cc1 | – | – | – | – | – | – | – | –
CCOC(=O)c1ccc(NC(=S)N2CCSC2c2ccc(Cl)cc2)cc1 (stereo not drawn) | – | – | – | – | – | – | 91 | 73
COc1ccc(OC(=O)N2CCOCC2)cc1 | – | – | – | – | – | – | – | –
O=C(N/N=C/c1ccc([N+](=O)[O-])s1)c1ccccc1Br | – | – | – | – | – | – | · | ·
COc1ccc(-n2c(C)cc(C(=O)CCl)c2C)cc1 | – | – | – | – | – | – | · | ·
Cc1cccc(NC(=O)Nc2ccc(C#N)cc2)n1 | – | – | – | – | – | – | · | ·
Cc1ccc(C(=O)CSC2=C(C#N)C(c3ccco3)CC(=O)N2)c(C)c1 (stereo not drawn) | – | – | – | – | 16 | – | 39 | –
Cc1nc2c(-c3ccc(Cl)cc3)cnn2c2c1CCC2 | 40 | – | – | – | – | – | 34 | –
COc1cccc2cc(-c3nc(-c4cccs4)cs3)c(=O)oc12 | – | – | – | – | – | – | 69 | –

Source: PubChem BioAssay (The Scripps Research Institute Molecular Screening Center)
